Converted amounts (≈) assume the structure as drawn. “Also recorded” adds a separate entry of the source.
What was measured:
[1] = tested on: P. falciparum 3D7 strain; details: ref Hidayati et al., 2020; cited from earlier work
[2] = tested on: succinate-cytochrome c (complex II-III activities); test: Counter assay succinate-cytochrome c activity, bovine heart mitochondria; format: biochemical; details: read-out: IC50 of the sample against succinate-cytochrome c (complex II-III)
Procedure, shortened: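 Run as the NADH assay (phosphate buffer pH 7.4, 2 mM KCN) but with 100 µM cytochrome c and 25 µg/mL bovine heart mitochondria. Reaction started with 10 mM succinate, and cytochrome c reduction read at 550 nm, in quadruplicate. Test compound was serially diluted from 100 to 0.003 µM. DMSO was the 0% inhibition control and 5 µM ascochlorin the 100% inhibition control.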

[3] = tested on: NADH-cytochrome c (complex I-III activities); test: Counter assay NADH-cytochrome c activity, bovine heart mitochondria; format: biochemical; details: read-out: IC50 of the sample against succinate-cytochrome c (complex I-III)
[4] = tested on: Plasmodium falciparum 3D7; test: Isobologram analysis, fixed-ratio combinations; format: cell-based; details: fixed ratios 4:1, 3:2, 2:3, 1:4; 72 h
Procedure, shortened: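 Test compound was combined with atovaquone or chloroquine at fixed ratios 4:1, 3:2, 2:3 and 1:4, with 5:0 and 0:5 for single agents, in serial dilution. Synchronized rings at 0.3% parasitemia were incubated 72 h at 37 °C under 90% N2/5% CO2/5% O2, then read by PfLDH/diaphorase. IC50 was determined per mixture, and FIC = IC50 in mixture / IC50 alone.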

[5] = tested on: synchronized P. falciparum 3D7 strain; test: Impairment of P. falciparum intraerythrocytic stage development; format: cell-based, Plasmodium falciparum; details: tested at IC50 concentration
Procedure, shortened: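 Parasites were sorbitol-synchronized (5% w/v) and set at 0.3% parasitemia in human O+ RBCs in RPMI-1640 with 10% human serum at 37 °C. Sampling was at 0, 24 and 48 h. Giemsa-stained thin smears were scored for stage by light microscopy at 1000×. Each concentration was run in duplicate on the same plate.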

[6] = tested on: Plasmodium falciparum 3D7; test: In vitro antimalarial assay; format: cell-based; details: P. falciparum 3D7, 48 h, microscopic assay; listed as Chloroquine diphosphate
Procedure, shortened: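 Test compound stock was 10 mg/mL in DMSO, diluted in RPMI-1640 to final 0.01–100 µg/mL. It was added to culture at ~1% parasitemia and 5% haematocrit in human O+ RBCs with 10% serum, then incubated 48 h at 37 °C. Parasitemia was counted per 1000 RBCs on 10% Giemsa smears. Inhibition was taken relative to the negative control, and IC50 came from a four-parameter logistic fit.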

[7] = target: T1, recombinant PfMQO (Plasmodium falciparum, UniProt C6KT09); test: Recombinant PfMQO activity inhibition assay; format: biochemical; details: recombinant PfMQO membrane fraction
T1 sequence (C6KT09 1-521): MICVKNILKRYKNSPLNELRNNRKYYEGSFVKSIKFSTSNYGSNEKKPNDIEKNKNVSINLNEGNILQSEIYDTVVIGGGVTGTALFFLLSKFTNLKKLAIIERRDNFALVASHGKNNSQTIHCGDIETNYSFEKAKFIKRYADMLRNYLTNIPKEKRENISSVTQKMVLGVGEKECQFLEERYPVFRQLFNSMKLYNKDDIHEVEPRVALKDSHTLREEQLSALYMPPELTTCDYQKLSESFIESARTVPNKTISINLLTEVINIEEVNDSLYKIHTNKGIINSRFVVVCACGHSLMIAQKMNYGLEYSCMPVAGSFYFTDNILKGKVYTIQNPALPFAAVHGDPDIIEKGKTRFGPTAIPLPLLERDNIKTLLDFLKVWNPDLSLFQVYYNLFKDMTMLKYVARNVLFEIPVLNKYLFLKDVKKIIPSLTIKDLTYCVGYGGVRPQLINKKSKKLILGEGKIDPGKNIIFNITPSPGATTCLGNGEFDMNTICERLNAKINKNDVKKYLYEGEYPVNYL
Procedure, shortened: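 PfMQO membrane fraction (3 µg/mL) was used in 50 mM HEPES-KOH pH 7.0 with 1 mM KCN, 25 µM decylubiquinone and 120 µM DCIP. Background was read for 5 min at 600 nm and 37 °C, then malate (400 mM stock) was added and activity recorded for 10 min. DMSO wells served as 0% and no-malate wells as 100%. Runs were in triplicate over test compound 0.001–100 µM, with four-parameter nonlinear fit.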

[8] = tested on: P. falciparum; details: P. falciparum growth; ref Widyawaruyanti et al., 2007; cited from earlier work

CC(C)=CCCC1(C)C=Cc2c(CCC(=O)c3ccc(O)cc3O)ccc(O)c2O1 (stereo not drawn) [1-(2,4-dihydroxyphenyl)-3-(8-hydroxy-2-methyl-2-(4-methyl-3-pentenyl)-2H-1-benzopyran-5-yl]-1-propanone]
IC50 [1]: 1050 nM

CC(/C=C/[C@@]1(C)[C@H](C)CCC(=O)[C@@H]1C)=C\Cc1c(O)c(Cl)c(C)c(C=O)c1O [Ascochlorin]
IC50 [2]: 10 nM | IC50 [3]: 10 nM

Cc1c(-c2ccc(-c3ccccc3F)cc2)nc2ccc(F)cc2c1C(=O)O [Brequinar]
IC50 [2]: 22900 ± 1460 nM

CCN(CC)CCCC(C)Nc1ccnc2cc(Cl)ccc12 (stereo not drawn) [Chloroquine]
interaction in combination with atovaquone (isobologram) [4]: antagonistic interactions; also recorded: antagonism | stage development after 24 h of incubation ([5]; 24 h): ring stage was still dominant | stage development after 48 h of incubation ([5]; 48 h): accumulation of trophozoite | IC50 [6]: 0.004 µg/mL (≈ 0.0125 µM)

CC(C)=CCC/C(C)=C/CC/C(C)=C/Cc1c(O)c2ccccc2oc1=O [Ferulenol]
IC50 [2]: 170 ± 10 nM | IC50 [7]: 0.06 ± 0.01 µg/mL | IC50 ([7]; listed as ferulenol): 170 nM | IC50 [3]: 280 ± 80 nM

C=C(C)[C@H]1Cc2c(ccc3c2O[C@@H]2COc4cc(OC)c(OC)cc4[C@@H]2C3=O)O1 [Rotenone]
IC50 [2]: 1860 ± 110 nM | IC50 [3]: 10 nM

Heteroflavanone C
IC50 [8]: 1 nM

Source: PMC9798170 (International Journal for Parasitology: Drugs and Drug …, 2022)
